# In the library only some 2.3% were active in any assay of this set; here they are far more common.
# ATG4B inhibitor – ATG4B protease inhibitors, primary screen, biochemical, fluorescence, uHTS | Cysteine protease ATG4B (Homo sapiens), Q9Y4P1 | ATG4B cleavage of LC3-PLA2, NBD-HPC fluorescence, 1 h | inhibition, % at 8.33 µM | hit rate 0.51% among 340,000 | AID 504462, 2011; in the data active means inhibition above about 40%
# Target sequence (Q9Y4P1 whole entry, looked up): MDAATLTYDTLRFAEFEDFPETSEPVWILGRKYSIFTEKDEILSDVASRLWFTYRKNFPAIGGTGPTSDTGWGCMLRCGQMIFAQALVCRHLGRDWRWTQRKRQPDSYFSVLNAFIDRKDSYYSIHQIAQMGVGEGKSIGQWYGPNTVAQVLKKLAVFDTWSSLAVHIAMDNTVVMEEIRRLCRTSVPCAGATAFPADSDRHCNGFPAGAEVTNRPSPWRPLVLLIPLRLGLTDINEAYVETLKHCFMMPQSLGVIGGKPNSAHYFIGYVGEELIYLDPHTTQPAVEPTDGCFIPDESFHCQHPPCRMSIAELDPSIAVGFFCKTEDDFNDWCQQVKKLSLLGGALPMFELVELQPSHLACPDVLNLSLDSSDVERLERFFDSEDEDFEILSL
# SKN-1 block – suppressors of acrylamide-induced Pgst-4::GFP reporter in worms, primary screen, SKN-1 inhibitor project, whole organism, uHTS, GFP/RFP fluorescence ratio, strain VP596; hit rate 0.49% among 360,000; AID 624304, 2012; C. elegans VP596 Pgst-4::GFP/RFP ratio, 24 h; inhibition, % at 21.8 µM;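 active means interference check ratio from 0.5 to 1.5 plus GFP to RFP signal ratio inhibition reaching or exceeding a fixed threshold, cut at about 30% in these data, passing the limit was not always enough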
# MPTP block – mitochondrial permeability transition pore inhibitors, primary screen, biochemical, isolated mouse mitochondria, absorbance; Ca2+ swelling absorbance, 30 min; inhibition, % at 10 µM; hit rate 1.4% among 360,000;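 active means inhibition of 50% or more, scaled per plate between neutral and stimulator controls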
# MT1-MMP act inh – blockers of MT1-MMP proenzyme processing, primary screen, HT1080 RFP-PRO-GFP cells, GFP/RFP fluorescence; AID 651647, 2012; GFP/RFP ratio fluorescence, overnight; percent of plate control window, DMSO zero; hit rate 0.061% among 360,000; Matrix metalloproteinase-14 (Homo sapiens), P50281; GFP/RFP ratio change, % at 20 µM;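 active means GFP/RFP ratio change of at least 30% with cell ATP level not reduced by more than half and red fluorescence within 50% of control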
#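 Material: RFP-PRO-GFP reporter HT1080 cells. Dosing: single-point 20 µM compound, 1% DMSO. Controls: DMSO and RFP-L50D-GFP cell wells. Timing: cells overnight before dosing, compound overnight, 37 °C, 5% CO2. Measure: GFP/RFP fluorescence ratio.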
# Rh123 counter – fluorescence retest of MPTP screen hits in isolated mitochondria, single concentration; shares compounds with MPTP block; membrane potential, Rhodamine 123 fluorescence; inhibition, % at 10 µM; hit rate 78% among 5,000; in the data active means inhibition above about 22%
# MPTP swell DR – mitochondrial permeability transition pore inhibitors, dose response, biochemical, absorbance, uHTS hits. isolated mitochondria swelling. IC50, µM. hit rate 58% among 780. shares compounds with MPTP block; in the data active means IC50 below about 20 µM
# MPTP cs DR – fluorescent counter-screen in isolated mitochondria, dose response, counter-screen for MPTP inhibitor project, biochemical, fluorescence, uHTS hits; shares compounds with MPTP block; isolated mitochondria counterscreen, fluorescence read-out; IC50, µM; hit rate 49% among 780; AID 651564, 2012; in the data active means IC50 below about 80 µM
# A number is an active result; i = inactive; nt = no result given.
SMILES,ATG4B inhibitor,SKN-1 block,MPTP block,MT1-MMP act inh,Rh123 counter,others
Nc1nc(N2CCN(C/C=C/c3ccccc3)CC2)nc2ccccc12,i,i,63,i,i,MPTP swell DR=i;MPTP cs DR=59
O=C(N/N=C/c1ccc(Sc2ccccn2)o1)c1cc2ccccc2cc1O,i,i,68,i,35,
S=C(Nc1cc(Cl)cc(Cl)c1)NC1CCN(Cc2ccccc2)CC1,i,i,54,i,89,
Cc1cccc(NC(=S)NCC(C)CSc2ccc(Cl)cc2)c1 (stereo not drawn),i,i,89,i,94,
CS(=O)(=O)c1ccccc1COC(=O)Nc1ccc(Cl)cc1,i,i,i,i,nt,
COCC(=O)Nc1cc(Cl)ccc1C,i,i,i,i,nt,
Cc1cc(C(=O)NCc2cc(F)cc3c2OCOC3)nn1C,i,i,i,i,nt,
CCOC(=O)/C(C#N)=N/Nc1ccc(S(=O)(=O)N2CCc3ccccc32)cc1,i,i,89.2,i,88.8,
CC(C)(C)c1ccc(S(=O)(=O)N2CCC(c3nc4ccc(Cl)cc4[nH]3)CC2)cc1,i,i,94,i,90,
CC1CCCN(S(=O)(=O)c2ccccc2[N+](=O)[O-])C1 (stereo not drawn),i,i,i,i,nt,
N=c1n(CCO)c2ccccc2n1CCOc1ccc(Cl)cc1Cl,i,i,87,i,i,MPTP swell DR=4;MPTP cs DR=29
Clc1ccc(N/N=C/c2cccnc2)cc1,i,i,i,i,nt,
CC(=O)c1c(O)cc(O)c(C(C)=O)c1O,i,i,90.2,i,105.7,
Cc1ccc(-c2nn(-c3ccccc3)cc2CNCc2ccccc2)cc1,i,i,95.7,i,i,MPTP swell DR=4.71;MPTP cs DR=30.5
CC(C(=O)Nc1ccc(F)cc1Cl)N1CCN(S(=O)(=O)c2cccs2)CC1 (stereo not drawn),i,i,i,i,nt,
COc1ccc(Cl)cc1NC(=O)CSc1nnc(Cc2ccc(C)cc2)c(=O)[nH]1,i,i,63,i,67,
O=C(COc1coc(CN2CCN(c3ccccc3)CC2)cc1=O)NC1CCCC1,i,i,i,i,nt,
COc1ccc(OC)c(CC(=O)N2CCc3cc(OC)c(OC)cc3C2)c1,i,i,i,i,nt,
CCc1ccc(S(=O)(=O)NCc2ccc(C(=O)NCCN(Cc3ccccc3)C(C)C)cc2)cc1,nt,i,97,i,93,
CCCCCc1ccc(S(=O)(=O)NCCc2ccncc2)cc1,i,i,63.3,i,82.8,
CCn1nc(C)cc1C(=O)N1CCCC(C(=O)c2ccc(OC)cc2C)C1 (stereo not drawn),i,i,i,i,nt,
CN(C)CCNc1ncnc2c1cnn2-c1ccc(Cl)cc1,i,i,78.0,i,i,MPTP swell DR=8.36;MPTP cs DR=i
COc1cccc(/C=C/C(=O)OCC(=O)NCCC2=CCCCC2)c1,i,i,i,i,nt,
COC(=O)[C@]12CCCCC=C1N(CCC1=CCCCC1)C(=O)[C@H](CC(=O)NCc1cccc(C(F)(F)F)c1)C2,nt,i,i,i,nt,
NCCOc1ccc(C23CC4CC(CC(C4)C2)C3)cc1,i,i,76,i,i,
SMILES,ATG4B inhibitor,SKN-1 block,MPTP block,MT1-MMP act inh,Rh123 counter,others
FC(F)(F)c1nnc(Nc2ccc(Cl)cc2)s1,i,i,79,i,75,
Cc1cc(/C(N)=N/OC(=O)Nc2ccc(Cl)cc2)no1,i,i,57,i,82,
COc1ccc(-c2cc(-c3ccccc3O)[nH]n2)cc1,i,i,i,i,nt,
COc1cc(CNCCCN2CCOCC2)cc(Br)c1OCc1ccc(Cl)cc1,i,i,74,i,i,
Cc1c(NC(=O)NCCN2C(=O)C3C4C=CC(C4)C3C2=O)c(=O)n(-c2ccccc2)n1C (stereo not drawn),i,i,i,i,nt,
Cc1cccc2c1-c1sc(C(=O)Nc3cccc([N+](=O)[O-])c3C)cc1CO2,i,i,75,i,68,
Cn1cnc2c1c(=O)n(CC(O)CO)c(=O)n2C (stereo not drawn),i,i,i,i,nt,

# Screening results from PubChem BioAssay.
